Reference: ChEMBL document CHEMBL1125741, “Synthesis and anticonvulsant activity of imidooxy derivatives” (J Med Chem, 1991)
Activity calls are given as the source filed them. The rule behind the calls is not given here.

What was measured:
[1] = Time of peak effect (TPE) for toxicity; design: unit not given here
In short: (§1)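 Phase II quantitation, drug given ip. ED50 in the MES or scMet test was taken at the time of peak effect, with the peak time set in MES for some compounds and in scMet for others. Rotorod TD50 was taken at the time of peak neurologic deficit. Values are in mg/kg with 95% confidence limits. Protective index is TD50/ED50.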

[2] = Protective index which is the ratio of TD50 to ED50 of in maximal electroshock test.; type: functional; in short: as §1
[3] = Compound was evaluated for toxic dose at peak neurologic deficit after intraperitoneal administration of the compound.; type: ADME, organism-based, Gallus gallus; details: chicken, in vivo, ip
In short: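 Mice received compound dissolved or suspended in 30% polyethylene glycol 400 by intraperitoneal injection. Neurological toxicity was scored as failure on the rotorod test. Testing was run through the NINCDS Antiepileptic Drug Development Program.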

[4] = Time of peak effect (TPE) for activity; type: ADME; design: unit not given here; in short: as §1
Gallus gallus [5] = test: Anticonvulsant activity by maximal electroshock test at a dose of 30 mg/kg against young chicks after 30 min; 1/1; type: functional
Gallus gallus [6] = test: Anticonvulsant activity by subcutaneous pentylenetetrazole test at a dose of 30 mg/kg against young chicks after 4 hr; 1/1; type: functional
Gallus gallus [7] = test: Anticonvulsant activity by maximal electroshock test at a dose of 300 mg/kg against young chicks after 30 min; 1/1; type: functional
Gallus gallus [8] = test: Anticonvulsant activity by subcutaneous pentylenetetrazole test at a dose of 100 mg/kg against young chicks after 30 min; 1/1; type: functional
Gallus gallus [9] = test: Anticonvulsant activity by subcutaneous pentylenetetrazole test at a dose of 300 mg/kg against young chicks after 30 min; 0/0; type: functional
Gallus gallus [10] = test: Toxicity test (number of animals exhibiting toxicity / number of animals tested) done at a dose 100 mg/kg against young chicks after 4 hr; 4/4; type: organism-based; design: dose 100 mg/kg; details: chicken, in vivo
[11] = Protective index which is the ratio of TD50 to ED50 of against subcutaneous pentylenetetrazole test; type: functional; in short: as §1
Gallus gallus [12] = test: Anticonvulsant activity by subcutaneous pentylenetetrazole test at a dose of 30 mg/kg against young chicks after 30 min; 1/1; type: functional
Gallus gallus [13] = test: Subcutaneous pentylenetetrazole test (ScMet) (number of animals protected / number of animals tested) at a dose of 30 mg/kg after 0.25 hr; 4/8; type: functional
Gallus gallus [14] = test: Toxicity test (number of animals exhibiting toxicity / number of animals tested) at a dose of 50 mg/kg after 1 hr; 7/8; type: organism-based; design: dose 50 mg/kg; details: chicken, in vivo
Gallus gallus [15] = test: Toxicity test (number of animals exhibiting toxicity / number of animals tested) at a dose of 30 mg/kg after 1 hr; 1/8; type: organism-based; design: dose 30 mg/kg; details: chicken, in vivo
Gallus gallus [16] = test: Toxicity test (number of animals exhibiting toxicity / number of animals tested) at a dose of 30 mg/kg after 0.25 hr; 0/8; type: organism-based; design: dose 30 mg/kg; details: chicken, in vivo
Gallus gallus [17] = test: Toxicity test (number of animals exhibiting toxicity / number of animals tested) at a dose of 30 mg/kg after 6 h; 8/8; type: organism-based; design: dose 30 mg/kg; details: chicken, in vivo
Gallus gallus [18] = test: Subcutaneous pentylenetetrazole test (ScMet) (number of animals protected / number of animals tested) at a dose of 30 mg/kg after 1 hr; 8/8; type: functional
Gallus gallus [19] = test: Toxicity test (number of animals exhibiting toxicity / number of animals tested) at a dose of 50 mg/kg after 2 hr; 6/8; type: organism-based; design: dose 50 mg/kg; details: chicken, in vivo
Gallus gallus [20] = test: Toxicity test (number of animals exhibiting toxicity / number of animals tested) at a dose of 30 mg/kg after 4 hr; 8/8; type: organism-based; design: dose 30 mg/kg; details: chicken, in vivo
Gallus gallus [21] = test: Toxicity test (number of animals exhibiting toxicity / number of animals tested) at a dose of 30 mg/kg after 0.50 hr; 0/8; type: organism-based; design: dose 30 mg/kg; details: chicken, in vivo, 0.5 h
Gallus gallus [22] = test: Toxicity test (number of animals exhibiting toxicity / number of animals tested) at a dose of 30 mg/kg after 2 hr; 8/8; type: organism-based; design: dose 30 mg/kg; details: chicken, in vivo
Gallus gallus [23] = test: Toxicity test (number of animals exhibiting toxicity / number of animals tested) at a dose of 50 mg/kg after 0.50 hr; 4/8; type: organism-based; design: dose 50 mg/kg; details: chicken, in vivo, 0.5 h
Gallus gallus [24] = test: Subcutaneous pentylenetetrazole test (ScMet) (number of animals protected / number of animals tested) at a dose of 30 mg/kg after 2 hr; 8/8; type: functional
Gallus gallus [25] = test: Subcutaneous pentylenetetrazole test (ScMet) (number of animals protected / number of animals tested) at a dose of 30 mg/kg after 0.50 hr; 4/8; type: functional
Gallus gallus [26] = test: Anticonvulsant activity by subcutaneous pentylenetetrazole test at a dose of 300 mg/kg against young chicks after 30 min; 1/1; type: functional
Gallus gallus [27] = test: Anticonvulsant activity by maximal electroshock test at a dose of 100 mg/kg against young chicks after 30 min; 1/3; type: functional
Gallus gallus [28] = test: Toxicity test (number of animals exhibiting toxicity / number of animals tested) done at a dose 100 mg/kg against young chicks after 4 hr; […]; type: organism-based; design: dose 100 mg/kg; details: chicken, in vivo
Gallus gallus [29] = test: Compound was evaluated for effective dose by subcutaneous pentylenetetrazole test after intraperitoneal administration of the compound; Not Effective; type: functional, organism-based; in short: as §1
Gallus gallus [30] = test: Anticonvulsant activity by maximal electroshock test at a dose of 100 mg/kg against young chicks after 30 min; 2/3; type: functional
Gallus gallus [31] = test: Compound was evaluated for effective dose by maximal electroshock test after intraperitoneal administration of the compound.; type: functional; details: ip; in short: as §1
Gallus gallus [32] = test: Toxicity test (number of animals exhibiting toxicity / number of animals tested) done at a dose 100 mg/kg against young chicks after 30 min; 8/8; type: organism-based; design: dose 100 mg/kg; details: chicken, in vivo, 0.5 h
Gallus gallus [33] = test: Anticonvulsant activity by subcutaneous pentylenetetrazole test at a dose of 100 mg/kg against young chicks after 30 min; 0/0; type: functional

Structure (SMILES): O=C1CC2(CCCC2)C(=O)N1OCc1ccccc1
- TPE [1]: 4
- PI [2]: 4.5
- TD50 [3]: > 500 mg/kg
- TPE [4]: 0.25

Structure (SMILES): CCC1(C)CC(=O)NC1=O (stereo not given) [ETHOSUXIMIDE]
- TPE [1]: 0.5
- TPE [4]: 0.5

Structure (SMILES): C=C(CON1C(=O)c2ccccc2C1=O)C(=O)OC
- No. of animals protected/animals tested (Gallus gallus [5]): 1
- TPE [1]: 4
- No. of animals protected/animals tested (Gallus gallus [6]): 1
- No. of animals protected/animals tested (Gallus gallus [7]): 1
- No. of animals protected/animals tested (Gallus gallus [8]): 1
- No. of animals protected/animals tested (Gallus gallus [9]): 0
- TPE [4]: 1
- No. of animals protected/animals tested (Gallus gallus [10]): 4
- PI [11]: 0.72
- No. of animals protected/animals tested (Gallus gallus [12]): 1

Structure (SMILES): C=C(CON1C(=O)CCC1=O)C(=O)OC
- No. of animals protected/animals tested (Gallus gallus [13]): 4
- No. of animals protected/animals tested (Gallus gallus [14]): 7
- No. of animals protected/animals tested (Gallus gallus [15]): 1
- No. of animals protected/animals tested (Gallus gallus [16]): 0
- No. of animals protected/animals tested (Gallus gallus [17]): 8
- No. of animals protected/animals tested (Gallus gallus [18]): 8
- No. of animals protected/animals tested (Gallus gallus [19]): 6
- No. of animals protected/animals tested (Gallus gallus [20]): 8
- No. of animals protected/animals tested (Gallus gallus [21]): 0
- No. of animals protected/animals tested (Gallus gallus [22]): 8
- No. of animals protected/animals tested (Gallus gallus [23]): 4
- No. of animals protected/animals tested (Gallus gallus [24]): 8
- No. of animals protected/animals tested (Gallus gallus [25]): 4

Structure (SMILES): CCOC(=O)ON1C(=O)CCC1=O
- No. of animals protected/animals tested (Gallus gallus [26]): 1
- No. of animals protected/animals tested (Gallus gallus [27]): 1
- No. of animals protected/animals tested (Gallus gallus [28]): 4

Structure (SMILES): CCC1(c2ccccc2)C(=O)NC(=O)NC1=O [PHENOBARBITAL]
- TPE [1]: 0.5
- TPE [4]: 1

Structure (SMILES): NC(=O)N1c2ccccc2C=Cc2ccccc21 [CARBAMAZEPINE]
- TPE [1]: 0.25
- ED50 (Gallus gallus [29]): inactive
- TPE [4]: 0.25

Structure (SMILES): O=C1NC(=O)C(c2ccccc2)(c2ccccc2)N1 [PHENYTOIN]
- TPE [1]: 2
- ED50 (Gallus gallus [29]): inactive
- TPE [4]: 2

Structure (SMILES): O=C1c2ccccc2C(=O)N1O
- TPE [1]: 0.25
- No. of animals protected/animals tested (Gallus gallus [30]): 2
- ED50 (Gallus gallus [31]): 95.4 mg/kg
- PI [2]: 0.99
- No. of animals protected/animals tested (Gallus gallus [32]): 8
- No. of animals protected/animals tested (Gallus gallus [33]): 0
- TPE [4]: 0.25
- No. of animals protected/animals tested (Gallus gallus [10]): 4

Structure (SMILES): CCCC(CCC)C(=O)O [VALPROIC ACID]
- TPE [1]: 0.25
- PI [2]: 1.57
- TPE [4]: 0.25
- PI [11]: 2.87

Structure (SMILES): O=C1c2cccc3cccc(c23)C(=O)N1[O-].[Na+]
- TPE [1]: 4
- TPE [4]: 0.25
- PI [11]: 0.84
